Measured values as given in ChEMBL document CHEMBL1148981, “A phthalide with in vitro growth inhibitory activity from an oidiodendron strain” (J Nat Prod, 2004).

Experiments:
[1] = system: U-251; test: Cytotoxicity against human U251 cells; assay type: functional
Summary of the method: (§1)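 Growth inhibition read as GI50. Lines were run at one of two sites. At Cetek, cells grew in ATCC-recommended media and viability was read as CellTiter Blue resazurin reduction by fluorescence at 530/590. At NCI DTP, cells grew in RPMI 1640 with 5% FBS and 2 mM L-glutamine, and viability was read by TCA fixation and sulforhodamine B total-protein staining.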

[2] = system: EKVX; test: Cytotoxicity against human EKVX cells; assay type: functional; summary of the method: as §1
[3] = system: Jurkat; test: Cytotoxicity against human Jurkat cells; assay type: functional; summary of the method: as §1
[4] = target: T1, RAC-alpha serine/threonine-protein kinase (Homo sapiens, UniProt P31749); test: Inhibition of sulfhydryl-labeled human recombinant Akt1 expressed in baculovirus by affinity capillary electrophoresis assay
T1 sequence (P31749 whole entry): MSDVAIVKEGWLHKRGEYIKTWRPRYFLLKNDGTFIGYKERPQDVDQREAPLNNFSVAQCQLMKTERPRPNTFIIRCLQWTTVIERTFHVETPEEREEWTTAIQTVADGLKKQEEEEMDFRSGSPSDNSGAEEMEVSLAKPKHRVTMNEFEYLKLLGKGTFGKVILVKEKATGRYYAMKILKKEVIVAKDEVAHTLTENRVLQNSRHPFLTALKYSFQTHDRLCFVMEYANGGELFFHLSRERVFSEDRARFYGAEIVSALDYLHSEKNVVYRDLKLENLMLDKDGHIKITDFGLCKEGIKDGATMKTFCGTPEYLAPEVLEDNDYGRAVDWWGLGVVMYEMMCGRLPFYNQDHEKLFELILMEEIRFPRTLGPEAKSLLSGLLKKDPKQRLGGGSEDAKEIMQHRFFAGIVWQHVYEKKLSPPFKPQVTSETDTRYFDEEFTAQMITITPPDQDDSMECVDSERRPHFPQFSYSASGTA
Summary of the method: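 Baculovirus-expressed human Akt1 was buffer-exchanged into 30 mM HEPES pH 7.5 with 0.1% Chaps and 150 mM NaCl. It was labeled with Fluorescein-5-EX succinimidyl ester (dye:protein 5:1) for 2 h on ice, quenched with β-mercaptoethanol and stored in 50% glycerol at -20 °C. Compound was titrated against labeled Akt1 by affinity capillary electrophoresis. IC50 is the mean of three experiments with SEM.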

[5] = system: SNB-75; test: Cytotoxicity against human SNB75 cells; assay type: functional; summary of the method: as §1
[6] = system: K562; test: Cytotoxicity against human K562 cells; assay type: functional; summary of the method: as §1
[7] = system: MDA-MB-435; test: Cytotoxicity against human MDA-MB-435 cells; assay type: functional; summary of the method: as §1
[8] = system: NCI-H23; test: Cytotoxicity against human NCI-H23 cells; assay type: functional; summary of the method: as §1
[9] = target: T1, RAC-alpha serine/threonine-protein kinase; test: Inhibition of sulfhydryl-labeled human recombinant Akt1 expressed in baculovirus assessed as phosphorylation of recombinant Bad protein by Western blotting
Summary of the method: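 Active recombinant Akt1 (50 nM final) was preincubated 5 min at room temperature with test agent in DMSO (1.4% final) in assay dilution buffer. Soluble Bad (1.2 µM final) and Mg-ATP solution were then added, followed by 30 min at 30 °C with agitation. Read-out was SDS-PAGE, PVDF transfer, anti-phospho-Bad (Ser112) with HRP secondary, chemiluminescence and densitometry. IC50 is the mean of three experiments.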

[10] = system: M14; test: Cytotoxicity against human M14 cells; assay type: functional; summary of the method: as §1
[11] = system: OVCAR-5; test: Cytotoxicity against human OVCAR5 cells; assay type: functional; summary of the method: as §1
[12] = system: U-937; test: Cytotoxicity against human U937 cells; assay type: functional; summary of the method: as §1
[13] = system: HepG2; test: Cytotoxicity against human HepG2 cells; assay type: functional; summary of the method: as §1
[14] = system: SK-MEL-28; test: Cytotoxicity against human SK-MEL-28 cells; assay type: functional; summary of the method: as §1
[15] = system: OVCAR-8; test: Cytotoxicity against human OVCAR8 cells; assay type: functional; summary of the method: as §1
[16] = system: OVCAR-3; test: Cytotoxicity against human OVCAR-3 cells; assay type: functional; summary of the method: as §1
[17] = system: MCF7; test: Cytotoxicity against human MCF7 cells; assay type: functional; summary of the method: as §1
[18] = system: RPMI-8226; test: Cytotoxicity against human RPMI8226 cells; assay type: functional; summary of the method: as §1
[19] = system: BT-549; test: Cytotoxicity against human BT549 cells; assay type: functional; summary of the method: as §1

- IC50 [4]: 19.7 µM
- IC50 [9]: 30.4 µM
SMILES: CC1OC(=O)c2cc(O)c(O)c(O)c21 (centres undefined)
- GI50 [1]: > 100 µM
- GI50 [2]: > 100 µM
- GI50 [3]: 20 µM
- GI50 [5]: 60 µM
- GI50 [6]: > 100 µM
- GI50 [7]: 85 µM
- GI50 [8]: 87 µM
- GI50 [10]: > 100 µM
- GI50 [11]: 74 µM
- GI50 [12]: 60 µM
- GI50 [13]: > 100 µM
- GI50 [14]: 37 µM
- GI50 [15]: 82 µM
- GI50 [16]: > 100 µM
- GI50 [17]: > 100 µM
- GI50 [18]: 67 µM
- GI50 [19]: 24 µM
